Source: PubChem BioAssay (The Scripps Research Institute Molecular Screening Center)
M1 antag: human CHRM1 antagonism. hit rate 1.3% among 360,000. inhibition, % at 3 µM. CHO-K1 hM1, Fluo-8 calcium fluorescence, ACh EC80 antagonist;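 active = percent inhibition above its own plate's cutoff, namely the mean of that plate's compound wells plus 3 SD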;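 also: peak over basal fluorescence ratio during 140 s after agonist addition; 0% = ACh EC80 plus DMSO and 100% = DMSO alone without agonist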
M5 ag: CHRM5 agonism in calcium assay; AID 624037; activation, % at 3 µM; CHO-K1 hM5 cells, Fluo-8 calcium fluorescence; 0% DMSO wells, 100% maximal acetylcholine response; P08912; hit rate 0.19% among 360,000;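 active = activation above the run's mean over test compounds plus 3 SD, cut at about 23% in these data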;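 also: signal is peak over basal fluorescence ratio across the kinetic read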
CHRM5 PAM: potentiates acetylcholine response at human M5 receptor; CHO-K1 hM5, Fluo-8 calcium, ACh EC20 PAM; 0% = ACh EC20, 100% = ACh EC100; AID 624038; P08912; hit rate 0.3% among 360,000; activation, % at 3 µM;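 active = activation above the run cutoff, the mean activation of all test compounds plus 3 SD, cut at about 18% in these data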
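Assay system: CHO-K1 hM5 cells / Incubation: Fluo-8 loading 80 min at 37 °C plus 30 min room temperature / Technique: Fluo-8 calcium dye fluorescence, kinetic read / Repeats: single replicate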
M5 antag: blocks acetylcholine activation of human M5 receptor. CHO-hM5 cells, Fluo-8 calcium fluorescence, ACh EC80. inhibition, % at 3 µM. hit rate 0.59% among 360,000;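 active = inhibition above a per-plate cutoff, the mean of that plate's test compounds plus 3 SD, cut at about 27% in these data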;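 also: 0% = acetylcholine EC80 with DMSO and 100% = DMSO without agonist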
M1 PAM: positive allosteric modulators of human M1 muscarinic receptor. P11229. CHO-K1 hM1, Fluo-8 calcium fluorescence, ACh EC20; 0% = ACh EC20, 100% = maximal ACh. activation, % at 3 µM. hit rate 0.088% among 360,000. AID 588819; in the data active = activation above about 19%, passing the limit was not always enough
M1 ag: activates human CHRM1 receptor; P11229; CHO-K1 hM1, Fluo-8 calcium fluorescence, agonist mode; 0% DMSO, 100% acetylcholine EC100; activation, % at 3 µM; hit rate 0.33% among 360,000; AID 588814;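 active = activation above the run's mean compound activation plus 3 SD, cut at about 16% in these data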;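 also: peak over basal fluorescence ratio within a 140 s kinetic read after compound addition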
Starred values were filed as active, the others as inactive; ! = not confirmed by another sample. A selection: hits, their analogues and other compounds. The true share with any hit is near 2%.

`O=C(NCc1cccs1)c1ccc2nc([C@@H]3O[C@H](CO)[C@H](O)[C@H](O)[C@H]3O)[nH]c2c1` gave M1 antag -22, M5 ag 0, CHRM5 PAM -2, M5 antag 2, M1 PAM 12 and M1 ag 0.
`CN(C)CCCN(C(=O)c1ccco1)c1nc2ccc(F)cc2s1` gave M1 antag 18, M5 ag -14, CHRM5 PAM 6, M5 antag 0, M1 PAM -5 and M1 ag 17*.
For CN(NC(=O)C(=O)NCc1ccco1)C(=O)Nc1ccc(Cl)cc1 the results were M1 antag 14, M5 ag 11, CHRM5 PAM -20, M5 antag 37*, M1 PAM -7 and M1 ag 8.
`CCCN(C(=O)c1cccc(S(=O)(=O)N2CCCc3ccccc32)c1)C1CCS(=O)(=O)C1` (centres undefined) gave M1 antag -6, M5 ag 1, CHRM5 PAM 0, M5 antag -2, M1 PAM 8 and M1 ag -5.
Cc1cc(SCC(=O)O)nc2ccccc12 was read as M1 antag -28, M5 ag 3, CHRM5 PAM 18*!, M5 antag -12, M1 PAM 21 and M1 ag 0.
For O=C(CSc1ccc2nnc(CCNC(=O)c3ccccc3)n2n1)NCc1ccco1 the results were M1 antag 15, M5 ag -6, CHRM5 PAM -7, M5 antag 28*, M1 PAM -4 and M1 ag -1.
`O=C(CN1CCC(NC(=O)Nc2ccccc2-c2ccccc2)CC1)NCc1ccco1` gave M1 antag 25, M5 ag -7, CHRM5 PAM -18, M5 antag 61*, M1 PAM -25 and M1 ag -6.
O=C(O)C1(C(=O)O)CCC2(CCCCC2)CC1 was read as M1 antag -7, M5 ag 1, CHRM5 PAM 0, M5 antag -1, M1 PAM -3 and M1 ag 0.
Screening Nc1c(C(=O)C2CC2)sc2nc(-c3ccccc3)cc(C(F)(F)F)c12 returned M1 antag -8, M5 ag 2, CHRM5 PAM 20*, M5 antag 1, M1 PAM 11 and M1 ag 3.
Screening CCn1c(=O)c(C(=O)NNC(=O)c2ccccc2Cl)c(O)c2ccccc21 returned M1 antag 2, M5 ag 14, CHRM5 PAM -1, M5 antag 5, M1 PAM -4 and M1 ag 18*.
`Cc1cc(C=O)c(C)n1-c1ccc(N2CCCCC2)c([N+](=O)[O-])c1` gave M1 antag 6, M5 ag -3, CHRM5 PAM -12, M5 antag 11, M1 PAM -12 and M1 ag -2.
For CN(C(=O)CSc1nnnn1-c1ccc(O)cc1)C1CCCCC1 the results were M1 antag -8, M5 ag 4, CHRM5 PAM -1, M5 antag 4, M1 PAM 6 and M1 ag 0.
COC(=O)c1ccc(CN2CCCCC2)cc1 was read as M1 antag 26, M5 ag 1, CHRM5 PAM 5, M5 antag -10, M1 PAM -9 and M1 ag 27*.
For Cc1cccc(OCC(=O)Nc2ccc(C(=O)Nc3ccccc3C(=O)O)cc2)c1 the results were M1 antag -10, M5 ag 3, CHRM5 PAM 2, M5 antag 2, M1 PAM 9 and M1 ag 0.
C[C@H]1CN([C@@H](C)CO)S(=O)(=O)c2ccc(C#CC3(O)CCCC3)cc2O[C@@H]1CN(C)C(=O)Cc1cccnc1 was read as M1 antag -7, M5 ag -1, CHRM5 PAM -1, M5 antag 8, M1 PAM -6 and M1 ag -7.
Screening CCOC(=O)C1CCCN(C2CC(=O)N(c3ccc(C)c(C)c3)C2=O)C1 (centres undefined) returned M1 antag 19, M5 ag 4, CHRM5 PAM -6, M5 antag 4, M1 PAM -7 and M1 ag 12.
